In ChEMBL document CHEMBL4732164, “Structure-Based Design of Potent Selective Nanomolar Type-II Inhibitors of Glycogen Synthase Kinase-3β” (J Med Chem, 2021):
Calls of active or inactive are those of the source. No cut-off for these calls is given here.

Assays:
[1] = molecular target: T1, Glycogen synthase kinase-3 beta (Homo sapiens, UniProt P49841); test: Inhibition of recombinant human GSK-3beta at 50 uM using phosphorylated polypeptide as substrate incubated for 30 mins in presence of ATP by kinase-glo luminescence assay relative to control
Outline: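 Kinase-Glo luminescence: 20 ng enzyme with test compound (DMSO ≤1% final), 25 μM substrate, 1 μM ATP. Buffer is 50 mM HEPES pH 7.5, 1 mM EDTA, 1 mM EGTA, 15 mM magnesium acetate. Runs 30 min at 30 °C; luminescence read 10 min after reagent. Inhibition is relative to no-inhibitor maximal activity.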
Target sequence in this assay (P49841 whole entry, looked up): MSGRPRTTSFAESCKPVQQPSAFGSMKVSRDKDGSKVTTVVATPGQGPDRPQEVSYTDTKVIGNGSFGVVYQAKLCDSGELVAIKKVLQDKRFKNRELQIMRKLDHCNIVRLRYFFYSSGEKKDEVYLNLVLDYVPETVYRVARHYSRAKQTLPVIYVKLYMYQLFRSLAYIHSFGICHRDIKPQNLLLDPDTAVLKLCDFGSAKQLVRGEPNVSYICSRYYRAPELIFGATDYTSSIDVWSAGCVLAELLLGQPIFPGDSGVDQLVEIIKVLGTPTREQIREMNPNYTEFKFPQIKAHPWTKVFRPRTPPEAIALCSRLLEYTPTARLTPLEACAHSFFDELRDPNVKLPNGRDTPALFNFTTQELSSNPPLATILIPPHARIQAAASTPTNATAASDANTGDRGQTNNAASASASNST

[2] = molecular target: T1, Glycogen synthase kinase-3 beta; test: Inhibition of recombinant human GSK-3beta using phosphorylated polypeptide as substrate incubated for 30 mins in presence of ATP by kinase-glo luminescence assay
Outline: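 Buffer is 50 mM HEPES pH 7.5, 1 mM EDTA, 1 mM EGTA, 15 mM magnesium acetate. Runs 30 min at 30 °C; luminescence read 10 min after reagent. Inhibition is relative to no-inhibitor maximal activity.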
Target sequence in this assay (P49841 whole entry): as the sequence (P49841 whole entry, looked up) above

[3] = Inhibition of Ustilago maydis GSK-3beta using Ser/Thr 6 peptide as substrate preincubated for 60 mins followed by ATP and substrate addition and measured after 45 mins by Z'lyte assay; design: species or system Mycosarcoma maydis
[4] = molecular target: RAC-alpha serine/threonine-protein kinase (Homo sapiens) (UniProt P31749); test: Inhibition of PKBalpha (unknown origin) assessed as enzyme remaining activity at 5 uM relative to control
SH-SY5Y = test: Neuroprotective activity against OA-induced neuronal injury in human SH-SY5Y cells assessed as reduction in cell death at 0.1 to 10 uM pre-incubated for 1 hrs followed by OA addition measured after 24 hrs by MTT assay; format: functional, cell-based; details: dose 0.1-10 µM
Outline: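 SH-SY5Y cells (DMEM, 10% FBS, 1% pen/strep, 37 °C, 5% CO2) seeded at 60,000/well and grown 48 h. Compound (0.1, 0.5, 1, 5, 10 μM) added 1 h before okadaic acid at 30 nM, then 24 h. Viability by MTT (0.5 mg/mL, ≥4 h), formazan in DMSO, A595, as % control. Mean ± SEM, three independent experiments.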

[5] = molecular target: Protein kinase C gamma type (Homo sapiens) (UniProt P05129); test: Inhibition of PKCgamma (unknown origin) assessed as enzyme remaining activity at 5 uM relative to control
Homo sapiens = species: Homo sapiens; test: Inhibition of PKA (unknown origin) assessed as enzyme remaining activity at 5 uM relative to control
[6] = molecular target: Cyclin-dependent kinase 2 (Homo sapiens) (UniProt P24941); test: Inhibition of CDK2 (unknown origin) assessed as enzyme remaining activity at 5 uM relative to control
[7] = molecular target: Cyclin-dependent kinase 5 (Homo sapiens) (UniProt Q00535); test: Inhibition of CDK5 (unknown origin) assessed as enzyme remaining activity at 5 uM relative to control
[8] = molecular target: Mitogen-activated protein kinase 1 (Homo sapiens) (UniProt P28482); test: Inhibition of ERK2 (unknown origin) assessed as enzyme remaining activity at 5 uM relative to control
[9] = molecular target: Protein kinase C alpha type (Homo sapiens) (UniProt P17252); test: Inhibition of PKCalpha (unknown origin) assessed as enzyme remaining activity at 5 uM relative to control
[10] = molecular target: Glycogen synthase kinase-3 alpha (Homo sapiens) (UniProt P49840); test: Inhibition of GSK3alpha (unknown origin) assessed as enzyme remaining activity at 5 uM relative to control
[11] = molecular target: Cyclin-dependent kinase 9 (Homo sapiens) (UniProt P50750); test: Inhibition of CDK9 (unknown origin) assessed as enzyme remaining activity at 5 uM relative to control
[12] = molecular target: Mitogen-activated protein kinase 3 (Homo sapiens) (UniProt P27361); test: Inhibition of ERK1 (unknown origin) assessed as enzyme remaining activity at 5 uM relative to control
Sequence of Mitogen-activated protein kinase 3 (Homo sapiens) (P27361 whole entry): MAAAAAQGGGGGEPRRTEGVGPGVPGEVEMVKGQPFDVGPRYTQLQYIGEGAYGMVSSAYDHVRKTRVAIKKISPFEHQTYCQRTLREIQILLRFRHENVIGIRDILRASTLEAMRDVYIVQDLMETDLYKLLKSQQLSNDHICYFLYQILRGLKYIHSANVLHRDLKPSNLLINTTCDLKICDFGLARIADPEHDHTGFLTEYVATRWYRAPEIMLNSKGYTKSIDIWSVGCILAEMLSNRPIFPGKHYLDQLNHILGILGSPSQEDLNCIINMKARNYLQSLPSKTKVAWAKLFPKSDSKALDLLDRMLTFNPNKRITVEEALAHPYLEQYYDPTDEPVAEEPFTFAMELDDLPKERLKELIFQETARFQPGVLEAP

Sequence of RAC-alpha serine/threonine-protein kinase (Homo sapiens) (P31749 whole entry): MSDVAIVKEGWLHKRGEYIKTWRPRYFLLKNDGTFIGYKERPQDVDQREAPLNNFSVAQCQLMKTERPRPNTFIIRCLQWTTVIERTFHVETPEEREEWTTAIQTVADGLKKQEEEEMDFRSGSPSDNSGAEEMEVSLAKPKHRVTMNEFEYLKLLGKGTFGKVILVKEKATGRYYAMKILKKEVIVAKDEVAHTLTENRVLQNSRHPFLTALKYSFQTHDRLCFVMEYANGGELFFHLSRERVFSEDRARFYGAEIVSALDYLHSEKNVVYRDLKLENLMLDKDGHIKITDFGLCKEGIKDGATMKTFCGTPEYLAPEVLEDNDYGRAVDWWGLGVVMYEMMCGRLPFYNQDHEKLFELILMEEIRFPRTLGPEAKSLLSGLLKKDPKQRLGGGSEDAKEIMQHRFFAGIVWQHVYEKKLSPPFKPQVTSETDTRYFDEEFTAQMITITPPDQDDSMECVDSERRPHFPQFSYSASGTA
Sequence of Cyclin-dependent kinase 9 (Homo sapiens) (P50750 whole entry): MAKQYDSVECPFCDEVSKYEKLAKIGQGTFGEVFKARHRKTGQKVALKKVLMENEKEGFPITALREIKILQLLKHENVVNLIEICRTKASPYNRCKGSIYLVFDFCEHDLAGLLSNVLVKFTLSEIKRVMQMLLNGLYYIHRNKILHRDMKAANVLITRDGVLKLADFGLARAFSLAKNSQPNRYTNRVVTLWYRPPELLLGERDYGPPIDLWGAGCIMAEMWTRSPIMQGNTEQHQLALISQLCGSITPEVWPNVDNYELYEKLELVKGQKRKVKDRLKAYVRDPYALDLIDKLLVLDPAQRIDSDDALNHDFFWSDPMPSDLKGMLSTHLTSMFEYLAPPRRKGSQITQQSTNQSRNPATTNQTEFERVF
Sequence of Mitogen-activated protein kinase 1 (Homo sapiens) (P28482 whole entry): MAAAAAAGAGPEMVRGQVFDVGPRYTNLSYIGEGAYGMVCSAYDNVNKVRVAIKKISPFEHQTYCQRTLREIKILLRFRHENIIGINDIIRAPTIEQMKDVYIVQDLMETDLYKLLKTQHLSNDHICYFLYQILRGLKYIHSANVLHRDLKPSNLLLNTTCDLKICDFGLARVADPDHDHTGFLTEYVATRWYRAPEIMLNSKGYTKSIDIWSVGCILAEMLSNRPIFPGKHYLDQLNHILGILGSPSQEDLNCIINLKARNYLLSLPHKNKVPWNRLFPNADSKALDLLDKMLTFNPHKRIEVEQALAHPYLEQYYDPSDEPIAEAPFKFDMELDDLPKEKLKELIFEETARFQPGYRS
Sequence of Glycogen synthase kinase-3 alpha (Homo sapiens) (P49840 2-483 limits assumed): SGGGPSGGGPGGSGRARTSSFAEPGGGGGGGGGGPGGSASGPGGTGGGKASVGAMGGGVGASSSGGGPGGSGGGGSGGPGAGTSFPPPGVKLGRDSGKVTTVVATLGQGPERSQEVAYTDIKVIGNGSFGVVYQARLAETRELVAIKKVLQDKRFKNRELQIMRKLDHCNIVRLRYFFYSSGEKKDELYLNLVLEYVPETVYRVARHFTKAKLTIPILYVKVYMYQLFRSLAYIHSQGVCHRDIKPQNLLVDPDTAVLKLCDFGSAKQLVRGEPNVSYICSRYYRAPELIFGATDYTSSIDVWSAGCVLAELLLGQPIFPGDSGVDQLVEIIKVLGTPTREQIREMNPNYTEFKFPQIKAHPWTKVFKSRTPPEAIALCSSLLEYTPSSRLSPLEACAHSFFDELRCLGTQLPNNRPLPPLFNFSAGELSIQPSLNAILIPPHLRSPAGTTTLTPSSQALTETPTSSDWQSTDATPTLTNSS
Sequence of Cyclin-dependent kinase 5 (Homo sapiens) (Q00535 whole entry, looked up): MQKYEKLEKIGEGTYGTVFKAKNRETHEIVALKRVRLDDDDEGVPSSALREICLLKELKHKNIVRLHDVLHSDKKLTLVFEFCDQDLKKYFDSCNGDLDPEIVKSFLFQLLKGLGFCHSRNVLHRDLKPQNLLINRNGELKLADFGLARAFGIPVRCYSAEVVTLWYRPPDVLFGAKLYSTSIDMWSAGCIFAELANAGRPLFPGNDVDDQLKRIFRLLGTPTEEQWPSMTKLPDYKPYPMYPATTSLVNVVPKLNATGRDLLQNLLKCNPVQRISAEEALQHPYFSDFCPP

SMILES	inhibition [1] [%]	IC50 [2] [µM]	further results
CSc1cccc(NC(=O)NC2C[C@@H]3CCCN2CC3CN(C)c2ccccc2)c1 (stereo partly specified)	1	> 50	
O=C(Nc1cccc(C(F)(F)F)c1)O[C@@H]1CO[C@H]2[C@@H]1OC[C@@H]2NC(=S)Nc1ccc(Cl)cc1	41	> 50	
Cc1ccc(-n2nc(C(C)(C)C)cc2NC(=O)Nc2ccc(OCCN3CCOCC3)c3ccccc23)cc1 [DORAMAPIMOD]			IC50 [3]: 1.06 µM
COC(=O)c1ccc2c(c1)nc1n2[C@@H](CNC(=O)Nc2ccccc2)COC1	1	> 50	
Cn1cccc1C(=O)N1C[C@H](NC(=O)Nc2ccc(F)cc2F)C[C@@H]1C(=O)N[C@H](Cc1c[nH]c2ccccc12)C(N)=O	6	> 50	
Cc1cc2nc(CO[C@H]3CN(Cc4cccnc4)C[C@H]3F)[nH]c2cc1C	5	> 50	
COC(=O)c1cccc(NC(=S)N[C@H]2CO[C@H]3[C@@H]2OC[C@H]3OC(=O)Nc2cccc(C(F)(F)F)c2)c1	21	> 50	
Cc1nn(-c2ccccc2[N+](=O)[O-])c(C)c1[C@@H]1C=C[C@@H](NC(=O)Nc2cccc(C#N)c2)C1	26	> 50	
O=C(Nc1cccc(C(F)(F)F)c1)N[C@H]1CO[C@H]2[C@@H]1OC[C@H]2OC(=O)Nc1cccc2ccccc12	35	> 50	
O=C(Nc1cccc(C(F)(F)F)c1)N[C@H]1CO[C@H]2[C@@H]1OC[C@@H]2OC(=O)Nc1ccc(Oc2ccccc2)cc1	42	> 50	
N#Cc1ccc(CN2C[C@@H](F)[C@@H](OCc3nc4cc(C(F)(F)F)ccc4[nH]3)C2)cc1	2	> 50	
Cn1sc(=O)n(Cc2ccccc2)c1=O			Activity (SH-SY5Y): Active
O=C(Nc1cccc2ccccc12)O[C@@H]1CO[C@H]2[C@@H]1OC[C@@H]2NC(=S)Nc1ccc(Cl)cc1	39	> 50	
O=C(O)CCCNC(=O)c1cc(Oc2ccc(NC(=O)Nc3ccc(Cl)c(C(F)(F)F)c3)cc2)ccn1			IC50 [3]: 0.154 µM
CC(C)=CC(=O)N1CC(NC(=O)Nc2ccc(F)cc2F)CC1C(=O)N[C@H](Cc1c[nH]c2ccccc12)C(N)=O (stereo partly specified)	5	> 50	
CC(C)(C)c1cc(NC(=O)Nc2ccc(OCCN3CCOCC3)c3ccccc23)n(-c2cccc(N)c2)n1			IC50 [3]: 1.1 µM
COc1ccc(C(=O)N2C[C@@H](F)[C@@H](OCc3nc4cc(C(F)(F)F)ccc4[nH]3)C2)cc1	33	> 50	

SMILES	inhibition [1] [%]	IC50 [2] [µM]	further results
CNC(=O)c1cc(Oc2ccc(NC(=O)Nc3cc(C(F)(F)F)c(Cl)cc3OCCCC(=O)O)cc2)ccn1			IC50 [3]: 0.057 µM
COc1ccc2nc(CO[C@H]3CN(Cc4ccnc5ccccc45)C[C@H]3F)[nH]c2c1	13	> 50	
O=C(c1ccncc1)N1C[C@@H](F)[C@@H](OCc2nc3ccc(F)cc3[nH]2)C1	19	> 50	
Cc1ccc(-n2nc(C(C)(C)C)cc2NC(=O)Nc2ccc(OCCN3CCOCC3)cc2)cc1			IC50 [3]: 10.3 µM
CNC(=O)c1cc(Oc2ccc(NC(=O)Nc3ccc(Cl)c(C(F)(F)F)c3)cc2)ccn1 [SORAFENIB]			IC50 [3]: 0.71 µM
O=C(c1cccnc1)N1C[C@@H](F)[C@@H](OCc2nc3cc(C(F)(F)F)ccc3[nH]2)C1	14	> 50	
CSCC(=O)N1C[C@@H](NC(=O)Nc2cccc(SC)c2)C[C@H]1C(=O)N[C@H](Cc1c[nH]c2ccccc12)C(N)=O	5	> 50	
CS(=O)(=O)c1ccc(CN2C[C@@H](F)[C@@H](OCc3nc4cc(C(F)(F)F)ccc4[nH]3)C2)cc1	19	> 50	
O=C(c1ccccc1)N1C[C@@H](F)[C@@H](OCc2nc3cc(C(F)(F)F)ccc3[nH]2)C1	7	> 50	
O=C(Nc1cccc(C(F)(F)F)c1)N[C@H]1CO[C@H]2[C@@H]1OC[C@@H]2n1nnnc1-c1cccc(CN2CCCC2)c1	7	> 50	
Cn1c(CO[C@H]2CN(Cc3c[nH]c4ccccc34)C[C@H]2F)nc2ccccc21	14	> 50	
CC(=O)Nc1ccc(CN2C[C@@H](F)[C@@H](OCc3nc4cc(C)c(C)cc4[nH]3)C2)cc1	2	> 50	
CCOC(=O)Cc1ccc(-n2nc(C(C)(C)C)cc2NC(=O)Nc2ccc(OCCN3CCOCC3)c3ccccc23)cc1			IC50 [3]: 1.8 µM
COc1ccccc1-c1ccnc(N[C@H]2CO[C@H]3[C@@H]2OC[C@@H]3NC(=O)Nc2cccc(C(F)(F)F)c2)n1		27	
CC(C)(C)c1cc(NC(=O)Nc2ccc(Cl)cc2)n(-c2cccc(N)c2)n1			IC50 [3]: 7.8 µM
O=C(Nc1cccc2ccccc12)N[C@H]1CO[C@H]2[C@@H]1OC[C@H]2OC(=O)Nc1ccccc1	21	> 50	

More lines, in order of falling IC50 [2], values ahead:

inhibition [1] [%]	IC50 [2] [µM]	SMILES	further results
	14	CC(C)(C)c1ccnc(N[C@H]2CO[C@H]3[C@@H]2OC[C@@H]3NC(=O)Nc2cccc(C(F)(F)F)c2)n1	
	11.9	O=C(Nc1cccc(C(F)(F)F)c1)N[C@H]1CO[C@H]2[C@@H]1OC[C@@H]2Nc1nccc(C2CCCC2)n1	
	9.75	COc1ccc(-c2ccnc(N[C@H]3CO[C@H]4[C@@H]3OC[C@@H]4NC(=O)Nc3cccc(C(F)(F)F)c3)n2)cc1	
	6.08	COc1ccccc1-c1ccnc(N[C@H]2CO[C@H]3[C@@H]2OC[C@@H]3NC(=O)Nc2cccc(C#N)c2)n1	Activity (SH-SY5Y): inactive
	5.66	CN(C)c1ccc(-c2ccnc(N[C@H]3CO[C@H]4[C@@H]3OC[C@@H]4NC(=O)Nc3cccc(C(F)(F)F)c3)n2)cc1	
	4.04	O=C(Nc1cccc(C(F)(F)F)c1)N[C@H]1CO[C@H]2[C@@H]1OC[C@@H]2Nc1nccc(-c2cccs2)n1	
	2.95	O=C(Nc1cccc(C(F)(F)F)c1)N[C@H]1CO[C@H]2[C@@H]1OC[C@@H]2Nc1nccc(-c2ccco2)n1	
	2.7	O=C(Nc1ccccc1)N[C@H]1CO[C@H]2[C@@H]1OC[C@@H]2Nc1nccc(-c2cccs2)n1	
	2.08	N#Cc1cccc(NC(=O)N[C@H]2CO[C@H]3[C@@H]2OC[C@@H]3Nc2nccc(-c3cccc(F)c3)n2)c1	Activity (SH-SY5Y): Active
	2.06	O=C(Nc1cccc(C(F)(F)F)c1)N[C@H]1CO[C@H]2[C@@H]1OC[C@@H]2Nc1nccc(-c2cccc(F)c2)n1	Activity (SH-SY5Y): Active
	1.08	O=C(Nc1cccc(C(F)(F)F)c1)O[C@@H]1CO[C@H]2[C@@H]1OC[C@@H]2Nc1nccc(-c2ccc3c(c2)OCO3)n1	Activity (SH-SY5Y): inactive
	0.56	COc1ccc(-c2ccnc(N[C@H]3CO[C@H]4[C@@H]3OC[C@@H]4NC(=O)Nc3ccccc3)n2)cc1	Activity (SH-SY5Y): Active
	0.421	COc1ccc(-c2ccnc(N[C@H]3CO[C@H]4[C@@H]3OC[C@@H]4NC(=O)Nc3cc(OC)cc(OC)c3)n2)cc1	Activity (SH-SY5Y): Active
	0.412	COc1ccc(-c2ccnc(N[C@H]3CO[C@H]4[C@@H]3OC[C@@H]4NC(=O)Nc3ccc(C(C)=O)cc3)n2)cc1	Activity [4]: > 50%; Activity (SH-SY5Y): Active; Activity [5]: > 50%; Activity (Homo sapiens): > 50%; Activity [6]: > 50%; Activity [7]: > 50%; Activity [8]: > 50%; Activity [9]: > 50%; Activity [10]: > 50%; Activity [11]: 33.8%; Activity [12]: > 50%
	0.117	CCNC(=O)N[C@H]1CO[C@H]2[C@@H]1OC[C@@H]2Nc1nccc(-c2ccc(OC)cc2)n1	Activity (SH-SY5Y): Active
	0.087	COc1ccc(-c2ccnc(N[C@H]3CO[C@H]4[C@@H]3OC[C@@H]4NC(=O)Nc3cccc(C#N)c3)n2)cc1	Activity (SH-SY5Y): Active
